Measurements as given in ChEMBL document CHEMBL1140191, “Lynamicins A-E, chlorinated bisindole pyrrole antibiotics from a novel marine actinomycete” (J Nat Prod, 2008).
In brackets after ≈: the same amount, converted by molar mass.

Key:
Staphylococcus aureus [1] = test: Antibacterial activity against methicillin-sensitive Staphylococcus aureus ATCC 29213 after 14 to 16 hrs by serial microbroth dilution method; type: functional
Outline: (§1)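 NCCLS broth microdilution in cation-adjusted Mueller-Hinton broth, no CO2 incubation. Final inoculum about 5 × 10^5 cfu/mL. Plates held at 35 °C for 14-16 h. MIC read as the lowest concentration with no visible bacterial growth.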

Haemophilus influenzae [2] = test: Antibacterial activity against Haemophilus influenzae ATCC […] after 14 to 16 hrs; type: functional
Outline: (§2)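 Serial microbroth dilution (NCCLS) in Haemophilus Test Medium in a CO2 incubator. Final inoculum about 5 × 10^5 cfu/mL, 35 °C for 14-16 h. MIC is the lowest drug concentration preventing visible growth.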

Staphylococcus aureus [3] = test: Antibacterial activity against methicillin-resistant Staphylococcus aureus ATCC 43300 after 14 to 16 hrs by serial microbroth dilution method; type: functional
Outline: (§3)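 Broth microdilution MIC per NCCLS standards in cation-adjusted Mueller-Hinton broth, without CO2. Final inoculum approximately 5 × 10^5 cfu/mL. Incubated 35 °C for 14-16 h. MIC taken as the lowest drug concentration preventing visible growth.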

Escherichia coli = test: Antibacterial activity against Escherichia coli imp permeable mutant after 14 to 16 hrs by serial microbroth dilution method; type: functional; outline: as §3
Enterococcus faecalis = test: Antibacterial activity against vancomycin-sensitive Enterococcus faecalis ATCC 29212 after 14 to 16 hrs by serial microbroth dilution method; type: functional; outline: as §1
[4] = system: Staphylococcus epidermidis; test: Antibacterial activity against multi drug-resistant Staphylococcus epidermidis ATCC 700582 after 14 to 16 hrs by serial microbroth dilution method; type: functional; outline: as §3
Streptococcus pneumoniae [5] = test: Antibacterial activity against penicillin-sensitive Streptococcus pneumoniae ATCC 49619 after 14 to 16 hrs; type: functional
Outline: (§4)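 Serial microbroth dilution MIC per NCCLS in cation-adjusted Mueller-Hinton broth II with lysed horse blood. Incubated in a CO2 incubator at 35 °C for 14-16 h. Final inoculum approximately 5 × 10^5 cfu/mL. MIC read as the lowest concentration with no visible growth.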

[6] = system: Staphylococcus epidermidis; test: Antibacterial activity against multi drug-resistant Staphylococcus epidermidis ATCC 700578 after 14 to 16 hrs by serial microbroth dilution method; type: functional; outline: as §3
Enterococcus faecium = test: Antibacterial activity against vancomycin-resistant Enterococcus faecium ATCC 700221 after 14 to 16 hrs by serial microbroth dilution method; type: functional; outline: as §3
Streptococcus pneumoniae [7] = test: Antibacterial activity against penicillin-resistant Streptococcus pneumoniae ATCC 51915after 14 to 16 hrs; type: functional; outline: as §4
Haemophilus influenzae [8] = test: Antibacterial activity against Haemophilus influenzae ATCC 49766 after 14 to 16 hrs; type: functional; outline: as §2
Herpesviridae sp. = test: Antiviral activity against HSV; type: functional, organism-based

Compound `COC(=O)c1[nH]cc(-c2c[nH]c3ccc(Cl)cc23)c1-c1c[nH]c2ccc(Cl)cc12` [LYNAMICIN A] has an MIC (Staphylococcus aureus [1]) of 4.3 µM (≈ 1.82 µg/mL), an MIC (Haemophilus influenzae [2]) of 38 µM (≈ 16.1 µg/mL) and an MIC (Staphylococcus aureus [3]) of 4.7 µM (≈ 1.99 µg/mL). It also gave an MIC (Escherichia coli) of 16 µM (≈ 6.79 µg/mL), an MIC (Enterococcus faecalis) of 19 µM (≈ 8.06 µg/mL) and an MIC [4] of 9.5 µM (≈ 4.03 µg/mL). The MIC (Streptococcus pneumoniae [5]) was 57 µM (≈ 24.2 µg/mL), the MIC [6] was 9.5 µM (≈ 4.03 µg/mL) and the MIC (Enterococcus faecium) was 19 µM (≈ 8.06 µg/mL). It also gave an MIC (Streptococcus pneumoniae [7]) of 57 µM (≈ 24.2 µg/mL) and an MIC (Haemophilus influenzae [8]) of 28 µM (≈ 11.9 µg/mL).

For `COC(=O)c1[nH]c(C(=O)OC)c(-c2c[nH]c3ccc(Cl)cc23)c1-c1c[nH]c2ccccc12` [LYNAMICIN E], the MIC (Staphylococcus aureus [1]) was greater than 45 µM, the MIC (Haemophilus influenzae [2]) was greater than 72 µM and the MIC (Staphylococcus aureus [3]) was 27 µM (≈ 12.1 µg/mL). For the same compound, the MIC (Escherichia coli) was greater than 72 µM, the MIC (Enterococcus faecalis) was greater than 54 µM and the MIC [4] was greater than 72 µM. For the same compound, the MIC (Streptococcus pneumoniae [5]) was greater than 72 µM, the MIC [6] was 45 µM (≈ 20.2 µg/mL) and the MIC (Enterococcus faecium) was greater than 54 µM. The MIC (Streptococcus pneumoniae [7]) was greater than 72 µM and the MIC (Haemophilus influenzae [8]) was greater than 72 µM.

Work on `COC(=O)c1[nH]c(C(=O)OC)c(-c2c[nH]c3ccc(Cl)cc23)c1-c1c[nH]c2ccc(Cl)cc12` [LYNAMICIN D] yielded an MIC (Staphylococcus aureus [1]) of 6.2 µM (≈ 2.99 µg/mL), an MIC (Haemophilus influenzae [2]) of 10 µM (≈ 4.82 µg/mL) and an MIC (Staphylococcus aureus [3]) of 6.2 µM (≈ 2.99 µg/mL). For the same compound, the MIC (Escherichia coli) was greater than 67 µM, the MIC (Enterococcus faecalis) was 17 µM (≈ 8.2 µg/mL) and the MIC [4] was 8.3 µM (≈ 4 µg/mL). It also gave an MIC (Streptococcus pneumoniae [5]) of 50 µM (≈ 24.1 µg/mL), an MIC [6] of 8.3 µM (≈ 4 µg/mL) and an MIC (Enterococcus faecium) of 17 µM (≈ 8.2 µg/mL). It also gave an MIC (Streptococcus pneumoniae [7]) of 42 µM (≈ 20.3 µg/mL) and an MIC (Haemophilus influenzae [8]) of 17 µM (≈ 8.2 µg/mL).

`COC(=O)c1[nH]cc(-c2c[nH]c3cc(Cl)c(Cl)cc23)c1-c1c[nH]c2ccc(Cl)cc12` [LYNAMICIN B] showed an MIC (Staphylococcus aureus [1]) of 1.8 µM (≈ 0.826 µg/mL), an MIC (Haemophilus influenzae [2]) of 4.4 µM (≈ 2.02 µg/mL) and an MIC (Staphylococcus aureus [3]) of 2.2 µM (≈ 1.01 µg/mL). The MIC (Escherichia coli) was 13 µM (≈ 5.96 µg/mL), the MIC (Enterococcus faecalis) was 3.3 µM (≈ 1.51 µg/mL) and the MIC [4] was 2.2 µM (≈ 1.01 µg/mL). The MIC (Streptococcus pneumoniae [5]) was 18 µM (≈ 8.26 µg/mL), the MIC [6] was 2.2 µM (≈ 1.01 µg/mL) and the MIC (Enterococcus faecium) was 4.4 µM (≈ 2.02 µg/mL). The MIC (Streptococcus pneumoniae [7]) was 18 µM (≈ 8.26 µg/mL) and the MIC (Haemophilus influenzae [8]) was 13 µM (≈ 5.96 µg/mL).

`Clc1cc2[nH]cc(-c3c[nH]cc3-c3c[nH]c4cc(Cl)c(Cl)cc34)c2cc1Cl` [LYNAMICIN C] showed an MIC (Staphylococcus aureus [1]) of 2.5 µM (≈ 1.09 µg/mL), an MIC (Haemophilus influenzae [2]) of 9.2 µM (≈ 4 µg/mL) and an MIC (Staphylococcus aureus [3]) of 3.5 µM (≈ 1.52 µg/mL). It also gave an MIC (Escherichia coli) of 15 µM (≈ 6.53 µg/mL), an MIC (Enterococcus faecalis) of 5.8 µM (≈ 2.52 µg/mL) and an MIC [4] of 2.3 µM (≈ 1 µg/mL). The MIC (Streptococcus pneumoniae [5]) was 46 µM (≈ 20 µg/mL), the MIC [6] was 2.3 µM (≈ 1 µg/mL) and the MIC (Enterococcus faecium) was 4.6 µM (≈ 2 µg/mL). For the same compound, the MIC (Streptococcus pneumoniae [7]) was 46 µM (≈ 20 µg/mL) and the MIC (Haemophilus influenzae [8]) was 15 µM (≈ 6.53 µg/mL).

Compound `COC(=O)c1[nH]c(C(=O)OC)c(-c2c[nH]c3ccccc23)c1-c1c[nH]c2ccccc12` [LYCOGARUBIN C] has an IC50 (Herpesviridae sp.) of 17.2 µg/mL (≈ 41.6 µM).

`O=C(O)c1[nH]c(C(=O)O)c(-c2c[nH]c3ccccc23)c1-c1c[nH]c2ccccc12` [LYCOGALIC ACID A] gave an IC50 (Herpesviridae sp.) of 17.2 µg/mL (≈ 44.6 µM).
